For one data set, the system named is BMDM. Briefly: Inhibition of pyroptosis in LPS-primed C57BL/6 mouse primary BMDM assessed as reduction in nigericin-induced cell death by Alamar blue assay. The format is functional, cell-based. In short, it runs like this: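 Primary murine macrophages primed with LPS and stimulated with nigericin across a dose range. IL-1β release, LDH release and Alamar blue measured. Means ± SE, ≥3 experimental replicates.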

The next data set has as its target T1, Caspase-8 (Mus musculus) (UniProt O89110).
T1 sequence (whole entry): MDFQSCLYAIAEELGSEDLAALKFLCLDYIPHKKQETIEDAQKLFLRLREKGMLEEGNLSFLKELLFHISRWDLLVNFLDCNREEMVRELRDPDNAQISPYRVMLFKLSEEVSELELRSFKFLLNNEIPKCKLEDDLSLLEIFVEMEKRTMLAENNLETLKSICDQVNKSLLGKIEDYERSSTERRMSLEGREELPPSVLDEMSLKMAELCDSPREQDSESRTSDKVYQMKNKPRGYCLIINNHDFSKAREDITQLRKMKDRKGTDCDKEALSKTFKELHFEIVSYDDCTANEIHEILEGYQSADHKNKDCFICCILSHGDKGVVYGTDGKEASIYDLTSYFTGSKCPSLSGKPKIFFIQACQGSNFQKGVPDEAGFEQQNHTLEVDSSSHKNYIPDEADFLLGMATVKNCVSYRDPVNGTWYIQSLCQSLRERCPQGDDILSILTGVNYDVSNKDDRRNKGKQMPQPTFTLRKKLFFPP
Nature of the data set: Inhibition of caspase-8 activity in LPS-primed immortalized mouse […] cells assessed as reduction in nigericin-induced caspase-8 cleavage at 5 uM by Western blot analysis. The format is cell-based. The note with it: J774.A1. In short, it runs like this:
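Western blot of full-length and cleaved caspase-1 and caspase-8 in J774A.1 cells after nigericin, with tubulin as loading control. Bands quantified as bar graphs.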
A general note: Immunoblotting shows a protein as a band on a membrane.

For data set [1], the system named is Mus musculus. Briefly: Antiinflammatory activity against LPS-induced sepsis C57BL/6J mouse model assessed as reduction in serum IL-1beta level at 20 mg/kg, iv administered as single dose for 1 hr prior to LPS challenge and measured after 24 hrs of compound treatment by ELISA. The class given is functional, organism-based.
Data set [2] has as its system Mus musculus. Briefly: Antiinflammatory activity against LPS-induced sepsis C57BL/6J mouse model assessed as increase in median survival time at 20 mg/kg, iv administered as single dose for 30 min prior to LPS challenge.
Data set [3] concerns the target Nlrp3/Pycard (Mus musculus) (UniProt Q8R4B8+Q9EPB4). Briefly: Inhibition of NLRP3-ASC interaction in LPS-primed immortalized mouse […] cells at 5 uM by co-immunoprecipitation assay. The settings on record: J774.A1. The class given is cell-based. In short, it runs like this: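 Coimmunoprecipitation of endogenous ASC and NLRP3 in immortalized macrophages.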
The subject of data set [4] is Mus musculus. Nature of the data set: Antiinflammatory activity against LPS-induced sepsis C57BL/6J mouse model assessed as reduction in alveolar exudate at 20 mg/kg, iv administered as single dose for 1 hr prior to LPS challenge and measured after 48 hrs by hematoxylin-eosin staining based inverted microscopy analysis. The class given is functional, organism-based.

The target of the next data set is T2, Caspase-4 (Mus musculus) (UniProt P70343).
T2 sequence (whole entry): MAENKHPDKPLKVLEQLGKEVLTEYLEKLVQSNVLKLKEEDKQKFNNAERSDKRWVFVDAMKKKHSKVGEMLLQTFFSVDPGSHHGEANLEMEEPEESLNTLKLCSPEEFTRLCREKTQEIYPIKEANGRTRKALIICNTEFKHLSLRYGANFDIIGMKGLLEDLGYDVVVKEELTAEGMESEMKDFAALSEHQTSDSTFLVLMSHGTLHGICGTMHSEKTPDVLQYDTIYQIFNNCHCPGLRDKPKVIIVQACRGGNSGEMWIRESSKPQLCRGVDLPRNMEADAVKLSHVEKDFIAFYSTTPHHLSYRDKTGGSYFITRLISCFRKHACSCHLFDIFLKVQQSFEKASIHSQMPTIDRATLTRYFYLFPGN
Briefly: Inhibition of pyroptosis-inducing caspase-11 in LPS-primed immortalized mouse […] cells assessed as cell death at 5 uM by LDH assay. The format is cell-based. The note with it: J774.A1. In short, it runs like this:
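Cell death induced by cytoplasmic LPS in J774A.1 cells, measured by LDH release. Mean ± SEM, n ≥ 3.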

The test system of the next data set is THP-1. Nature of the data set: Inhibition of pyroptosis in LPS-primed human THP1 assessed as reduction in nigericin-induced cell death at 0.1 to 20 uM by LDH assay. The format is functional, cell-based. In short, it runs like this: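 THP-1 cells induced to pyroptosis. Cell death read by LDH release and pore formation by PI uptake. Means ± SE, ≥3 experimental replicates.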

A further data set is filed under the species Danio rerio. Briefly: Antiinflammatory immunity against LPS-induced sepsis in […]:eGFP zebrafish larva assessed as decrease in macrophage infiltration in intestine at 5 uM measured at 7 dpf by confocal microscopic analysis. The format is functional, organism-based. In short, it runs like this: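 Zebrafish sepsis model using Tg(mpeg1:eGFP) larvae with GFP-labelled macrophages, treated at 5 μM. Intestine imaged by confocal microscopy at 7 days post fertilization, and macrophages counted in the imaged region.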

Data set [5] has as its system Mus musculus. Briefly: Antiinflammatory activity against LPS-induced sepsis C57BL/6J mouse model assessed as reduction in alveolar congestion at 20 mg/kg, iv administered as single dose for 1 hr prior to LPS challenge and measured after 48 hrs by hematoxylin-eosin staining based inverted microscopy analysis. The format is functional, organism-based.
Data set [6] concerns the target T3, Gastrin/cholecystokinin type B receptor (Mus musculus) (UniProt P56481).
T3 sequence (whole entry): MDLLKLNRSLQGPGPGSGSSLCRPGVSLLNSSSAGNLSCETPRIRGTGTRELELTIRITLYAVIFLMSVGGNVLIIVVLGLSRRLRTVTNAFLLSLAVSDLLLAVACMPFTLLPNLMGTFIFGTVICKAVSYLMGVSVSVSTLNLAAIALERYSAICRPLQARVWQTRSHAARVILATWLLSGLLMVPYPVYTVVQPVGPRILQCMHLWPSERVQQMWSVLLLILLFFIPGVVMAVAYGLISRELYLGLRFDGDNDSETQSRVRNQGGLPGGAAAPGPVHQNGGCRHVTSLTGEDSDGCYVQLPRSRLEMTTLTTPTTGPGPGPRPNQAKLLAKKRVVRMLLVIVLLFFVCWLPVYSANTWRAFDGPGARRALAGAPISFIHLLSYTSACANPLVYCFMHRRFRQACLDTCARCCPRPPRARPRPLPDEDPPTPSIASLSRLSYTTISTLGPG
Briefly: Antagonist activity at CCKB receptor in immortalized mouse […] cells assessed as inhibition of nigericin-induced pyroptosis at 5 uM. The class given is cell-based. The note with it: J774.A1. In short, it runs like this:
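CCKB antagonists netazepide and proglumide were given to immortalized macrophages, with pyroptosis induced by nigericin.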

Data set [7] concerns the target NACHT, LRR and PYD domains-containing protein 3 (Mus musculus) (UniProt Q8R4B8). Briefly: Activation of NLRP3 inflammasome in LPS-primed mouse […] cells assessed as suppression of ATP-induced pyroptosis at 5 uM. The class given is cell-based. The settings on record: J774.A1. In short, it runs like this: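 ATP used as a separate NLRP3 inflammasome activator in macrophages to induce pyroptosis.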

Data set [8] can be described thus: Toxicity in zebrafish embryo. Set-up: species or system Danio rerio. The note with it: in vivo. In short, it runs like this:
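Zebrafish embryos exposed to compound. EC100 is the concentration at which all treated embryos show early lethality, embryonic defects or developmental delay.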

The nature of data set [9]: Lipid-water partition coefficient, logP of the compound. The class given is physicochemical.

The source made the active and inactive calls. The calls are words filed in the database; no cut-off is given here.

Sequence of NACHT, LRR and PYD domains-containing protein 3 (Mus musculus) (Q8R4B8 whole entry, the tested form may be a part): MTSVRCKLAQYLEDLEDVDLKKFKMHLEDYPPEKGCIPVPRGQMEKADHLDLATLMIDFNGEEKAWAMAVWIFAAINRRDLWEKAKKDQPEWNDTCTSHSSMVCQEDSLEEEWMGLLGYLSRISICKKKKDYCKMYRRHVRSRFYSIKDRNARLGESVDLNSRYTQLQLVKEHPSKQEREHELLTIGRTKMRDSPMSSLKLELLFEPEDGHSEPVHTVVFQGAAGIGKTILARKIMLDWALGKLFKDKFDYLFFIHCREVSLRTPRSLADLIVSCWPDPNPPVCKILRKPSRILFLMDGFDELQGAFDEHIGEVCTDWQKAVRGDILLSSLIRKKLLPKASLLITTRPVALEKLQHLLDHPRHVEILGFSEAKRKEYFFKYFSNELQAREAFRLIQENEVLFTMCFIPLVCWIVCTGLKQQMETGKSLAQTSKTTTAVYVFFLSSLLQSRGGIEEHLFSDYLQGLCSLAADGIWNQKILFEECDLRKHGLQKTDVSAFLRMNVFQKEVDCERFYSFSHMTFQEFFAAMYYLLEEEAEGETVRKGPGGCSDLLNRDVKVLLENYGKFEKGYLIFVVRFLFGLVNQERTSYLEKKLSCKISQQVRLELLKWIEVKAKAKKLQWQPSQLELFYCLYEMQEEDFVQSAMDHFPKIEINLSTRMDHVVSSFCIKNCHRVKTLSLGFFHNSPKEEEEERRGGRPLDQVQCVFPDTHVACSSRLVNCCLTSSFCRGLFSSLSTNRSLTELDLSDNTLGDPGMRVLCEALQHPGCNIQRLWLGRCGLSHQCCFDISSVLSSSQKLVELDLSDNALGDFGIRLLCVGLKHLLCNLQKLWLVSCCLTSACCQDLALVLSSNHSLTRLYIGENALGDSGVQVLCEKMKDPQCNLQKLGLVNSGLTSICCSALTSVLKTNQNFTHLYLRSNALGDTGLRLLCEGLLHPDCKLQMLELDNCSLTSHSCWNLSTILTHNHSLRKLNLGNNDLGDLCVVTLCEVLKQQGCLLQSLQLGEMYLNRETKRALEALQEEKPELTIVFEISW
Sequence of Nlrp3/Pycard (Mus musculus) (Q8R4B8 whole entry, looked up): as the sequence (Q8R4B8 whole entry, the tested form may be a part) above
Sequence of Nlrp3/Pycard (Mus musculus) (Q9EPB4 whole entry, looked up): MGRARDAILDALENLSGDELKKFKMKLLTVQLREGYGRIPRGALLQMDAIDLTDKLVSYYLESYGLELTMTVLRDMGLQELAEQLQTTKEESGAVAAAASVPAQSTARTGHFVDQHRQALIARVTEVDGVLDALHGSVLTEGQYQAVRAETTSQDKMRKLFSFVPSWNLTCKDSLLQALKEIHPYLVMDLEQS

In the case of `CCOC(CN1C(=O)C(NC(=O)Nc2ccc(C)cc2)(C(F)(F)C(=O)Nc2ccc(C)cc2)c2ccccc21)OCC` (centres undefined), in the data set on BMDM, the inhibition result was “Dose-dependent effect”. Also, the inhibition result (on Caspase-8 (Mus musculus); in [3]) was “inactive” each time. The result (in the data set on Mus musculus [1]; with Mus musculus [4]; in the data set filed under Danio rerio; with Mus musculus [5]; in data set [7]) was Active. Also, the MST in the data set with Mus musculus [2] worked out at 8 h. Moreover, the inhibition result on Caspase-4 (Mus musculus) and in the data set on THP-1 was “Active” throughout. Also, in data set [6], the outcome was inactive. Further, the EC100 in [8] is > 50 µM. For the same compound, in data set [9], the logP – broadly, a log measure of how a compound divides between an organic and an aqueous phase – was 4.1.

The values are drawn from ChEMBL document CHEMBL4619791, “3-Difluoroalkyl Quaternary Oxindoles Inhibit Macrophage Pyroptosis by Blocking Inflammasome Recruitment of Caspase-1” (ACS Med Chem Lett, 2020).
